In paper PMC5074845 (ACS chemical biology, 2016):
Values joined by “and” are separate entries in the source; they are usually repeats but may differ in a detail not shown here. Equal values may be shown once. Read-outs that look alike come from different tables or passages of the source. Blank lines part the entries; values can stand above or below the compound they belong to.

Assays:
[1] = biological target: T1, NAPE-PLD (Homo sapiens, UniProt Q6IQ20); test: Fluorescence-based NAPE-PLD activity assay with substrate PED6; assay type: biochemical
T1 sequence (Q6IQ20 48-393 limits assumed): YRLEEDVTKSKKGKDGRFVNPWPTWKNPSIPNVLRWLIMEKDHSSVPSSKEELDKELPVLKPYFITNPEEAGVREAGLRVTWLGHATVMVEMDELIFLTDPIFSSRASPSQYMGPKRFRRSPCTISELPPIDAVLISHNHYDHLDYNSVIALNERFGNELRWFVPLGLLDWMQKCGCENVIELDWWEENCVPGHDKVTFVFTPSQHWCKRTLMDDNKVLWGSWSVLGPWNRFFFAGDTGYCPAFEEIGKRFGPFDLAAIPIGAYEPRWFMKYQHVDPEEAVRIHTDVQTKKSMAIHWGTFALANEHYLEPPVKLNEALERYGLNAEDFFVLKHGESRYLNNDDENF
Outline: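 Recombinant human enzyme, purified by amylose then Ni-affinity and size exclusion. Enzyme at 25 nM in 50 mM Tris-HCl pH 8 was pre-incubated 1 h at room temperature with test bile acids (0–5 mM). PED6 was added to 10 μM final (1% DMSO/ethyl acetate). Fluorescence was read after 30 min at 25 °C in the dark ([…] filters). Monohydroxy bile acid was run with 0.2% w/v DCA.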

[2] = biological target: T1, NAPE-PLD; test: Binding kinetics by surface plasmon resonance; details: for binding affinity compared with another bile acid: SPR, 25 °C, comparison in words
[3] = biological target: T1, NAPE-PLD; test: Enzyme kinetics by UPLC-MS/MS in the presence of DCA; assay type: biochemical; details: for Km / maximum velocity (Vmax): DCA 0.2% w/v, 37 °C, 15 min, UPLC-MS/MS
Outline: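 Recombinant enzyme was incubated with varying N-arachidonoyl-PE or N-palmitoyl-PE in 0.05 M Tris-HCl pH 7.4 with 0.2% w/v DCA, 15 min, 37 °C. Reactions were stopped with cold acetonitrile containing AEA-d4 or PEA-d4 internal standard, centrifuged, and the organic layer taken. Products (AEA, PEA) were quantified by UPLC-MS/MS MRM in positive ESI against weighted (1/x) calibration curves. Runs were in triplicate. Km and Vmax came from Michaelis–Menten fits.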

[4] = test system: NAPE-PLD; details: without bile acid; cited from earlier work
[5] = biological target: T1, NAPE-PLD; test: Elastic incoherent neutron scattering; details: DCA ~10 times the concentration of the enzyme, 280-307 K, D2O buffer
Outline: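 Purified enzyme in D2O (five exchanges against 100× volume) at 100 mg/mL, with DCA at 0.00, 0.05, 0.15, 0.50 or 1.00% w/v (DCA:enzyme ratios 0–10). Elastic spectra were collected at […], ~3 h per point, on IN13 (up to 100 ps). <u2> came from the slope of ln elastic intensity versus Q2. Force constant came from the <u2>-versus-T slope under a quasi-harmonic approximation.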

Compound: C[C@H](CCC(=O)NCCS(=O)(=O)O)[C@H]1CC[C@H]2[C@@H]3[C@H](O)C[C@@H]4C[C@H](O)CC[C@]4(C)[C@H]3C[C@H](O)[C@]12C [TCA, taurocholic acid]
binding affinity compared with another bile acid [2]: ~tenfold lower

Compound: C[C@H](CCC(=O)NCCC[N+](C)(C)CCCS(=O)(=O)[O-])[C@H]1CC[C@H]2[C@@H]3[C@H](O)C[C@@H]4C[C@H](O)CC[C@]4(C)[C@H]3C[C@H](O)[C@]12C [CHAPS]
binding affinity compared with another bile acid [2]: ~tenfold lower

Compound: C[C@H](CCC(=O)O)[C@H]1CC[C@H]2[C@@H]3[C@H](O)C[C@@H]4C[C@H](O)CC[C@]4(C)[C@H]3CC[C@]12C [CDCA, chenodeoxycholic acid]
EC50 [1]: ~4300 µM | Kd [2]: ~25 µM

Compound: C[C@H](CCC(=O)O)[C@H]1CC[C@H]2[C@@H]3[C@H](O)C[C@@H]4C[C@H](O)CC[C@]4(C)[C@H]3C[C@H](O)[C@]12C [CA, cholic acid]
Kd [2]: ~403 µM | binding affinity compared with another bile acid [2]: ~tenfold lower binding affinity

Compound: C[C@H](CCC(=O)O)[C@H]1CC[C@H]2[C@@H]3CC[C@@H]4C[C@H](O)CC[C@]4(C)[C@H]3C[C@H](O)[C@]12C [DCA, deoxycholic acid]
effect on protein flexibility (force constant k, mean square displacement) [5]: the system lost flexibility | Kd [2]: ~43 µM

Compound: CC(=O)O[C@H]1C[C@@]2(C)[C@@H](C[C@@H](O)[C@H]3[C@@]4(C)CC[C@@H](O)[C@@H](C)[C@@H]4CC[C@@]32C)/C1=C(\CCC=C(C)C)C(=O)O [FA, fusidic acid]
Kd [2]: ~70 µM

The next lines start with results.

EC50 ([1]; read-out: EC50 of enzyme activation, enzyme 25 nM, PED6 substrate, 25 °C, 30 min): ~3600 µM
Compound: C[C@H](CCC(=O)NCC(=O)O)[C@H]1CC[C@H]2[C@@H]3[C@H](O)C[C@@H]4C[C@H](O)CC[C@]4(C)[C@H]3CC[C@]12C [GCDG]

Km [3]: ~9 µM and 9.6 µM | rate of hydrolysis compared with N-palmitoyl-phosphatidylethanolamine ([3]; in the presence of deoxycholic acid): ~ 7 times
Compound: N-arachidonyl-phosphatidylethanolamine [N-arachidonoyl-PE]
maximum velocity (Vmax) [3]: 1131 (± 124.4) nmol/min/mg protein and ~ 1131 nmol/min/mg protein | Vmax [4]: ~ 73 nmol/min/mg

Kd [2]: ~20 µM
Compound: C[C@H](CCC(=O)O)[C@H]1CC[C@H]2[C@@H]3CC[C@@H]4C[C@H](O)CC[C@]4(C)[C@H]3CC[C@]12C [LCA, lithocholic acid]
effect on NAPE-PLD enzyme activity ([1]; bile acid alone, PED6 substrate): not able alone to solubilize the substrate and activate the membrane enzyme

Km [3]: ~9 µM and 9.2 µM
Compound: N-palmitoyl-phosphatidylethanolamine [N-palmitoyl-PE]
maximum velocity (Vmax) [3]: 155.8 (± 38.36) nmol/min/mg protein and ~ 156 nmol/min/mg protein | Vmax [4]: ~ 98 nmol/min/mg
